Legend:
SH-SY5Y [1] = assay: Neuroprotective activity against human SH-SY5Y cells assessed as reduction in K+-induced LDH release at 0.3 uM relative to control; assay type: functional; parameters: scale not given: the % may be the effect or the level left
Outline: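 SH-SY5Y neuroblastoma cells maintained in DMEM with 10% FCS at 37 °C in 5% CO2, used at passages 3–16. Cells treated before confluence in serum-free DMEM. Cell death from Ca2+ overload induced by 70 mM K+, read as LDH release. Compounds tested at 0.3 (unit as printed); nimodipine as reference. Means ± SEM, at least three cultures in quadruplicate.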

SH-SY5Y [2] = assay: Neuroprotective activity against human SH-SY5Y cells assessed as reduction in H2O2-induced LDH release at 0.3 uM relative to control; assay type: functional; parameters: scale not given: the % may be the effect or the level left
SH-SY5Y [3] = assay: Neuroprotective activity against free radical-induced cell death in human SH-SY5Y cells at 0.3 uM in presence of H2O2 relative to control
SH-SY5Y [4] = assay: Blockade of high K+-induced increase in calcium uptake in human SH-SY5Y cells at 0.3 uM relative to control; assay type: functional
SH-SY5Y [5] = assay: Neuroprotective activity against calcium overload-induced cell death in human SH-SY5Y cells at 0.3 uM in presence of K+ relative to control; assay type: functional
Outline: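 SH-SY5Y cells (passages 3–16 after thawing) were grown in DMEM with 10% FCS, glutamine and penicillin/streptomycin at 37 °C in 5% CO2. They were treated with compound before confluence in serum-free DMEM and challenged with 70 mM K+. Read-out was the reduction in the increase of LDH released, relative to a drug-free control. Means ± SEM from at least three cultures in quadruplicate.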

Structure (SMILES)	Activity (SH-SY5Y [1])	Activity (SH-SY5Y [2])	Activity (SH-SY5Y [3])	Activity (SH-SY5Y [4])	Activity (SH-SY5Y [5])
CCOC(=O)C1=C(C)NC(N)=C(C#N)C1c1ccncc1 (stereo not given)	70.5%	66.7%	46.7%	32.6%	43.3%
Cc1ccc(C2C(C#N)=C(N)NC3=C2C(=O)CC(C)(C)C3)cc1 (stereo not given)	68.4%	88.6%	14.9%	28.6%	44.4%
CC1(C)CC(=O)C2=C(C1)NC(N)=C(C#N)C2c1ccncc1 (stereo not given)	71.4%	77.7%	29.1%	50.4%	39.5%
COc1ccc(C2C(C#N)=C(N)NC3=C2C(=O)CC(C)(C)C3)cc1 (stereo not given)	69.3%	77.8%	29%	12.6%	43.2%
CC1(C)CC(=O)C2=C(C1)NC(N)=C(C#N)C2c1ccc(F)cc1 (stereo not given)	69.9%	75.4%	32.4%	63.9%	42.3%
CCOC(=O)C1=C(C)NC(N)=C(C#N)C1c1ccc(OC)c(OC)c1 (stereo not given)	80.5%	70.2%	40.8%	21.8%	31.2%
CC1(C)CC(=O)C2=C(C1)NC(N)=C(C#N)C2c1ccccc1 (stereo not given)	61.2%	84.2%	20.6%	20.8%	54.7%
CCOC(=O)C1=C(C)NC(N)=C(C#N)C1c1ccc([N+](=O)[O-])cc1 (stereo not given)	68.9%	83.4%	23.1%	17.6%	45.7%
CCOC(=O)C1=C(C)NC(N)=C(C#N)C1c1ccccc1OC (stereo not given)	78.2%	88.4%	15%	24.3%	31.5%
CCOC(=O)C1=C(C)NC(N)=C(C#N)C1c1cccc(OC)c1 (stereo not given)	77.9%	86.1%	27.7%	25%	32.1%
CCOC(=O)C1=C(C)NC(N)=C(C#N)C1c1cccc([N+](=O)[O-])c1 (stereo not given)	79.4%	84.5%	21.2%	27.8%	30.3%
CCOC(=O)C1=C(C)NC(N)=C(C#N)C1c1ccccc1 (stereo not given)	76.26%	86.7%	17.3%	34.03%	34.1%
CCOC(=O)C1=C(C)NC(N)=C(C#N)C1c1ccc(F)cc1 (stereo not given)	72.8%	82.2%	24.7%	7.2%	39.8%
CCOC(=O)C1=C(C)NC(N)=C(C#N)C1c1ccccc1C(F)(F)F (stereo not given)	72.11%	78.6%	28.2%	30.4%	40.2%
CCOC(=O)C1=C(C)NC(N)=C(C#N)C1c1cccnc1 (stereo not given)	70.5%	84.5%	21.2%	14.1%	43.4%
CCOC(=O)C1=C(C)NC(N)=C(C#N)C1c1ccc(-c2ccccc2)cc1 (stereo not given)	90.9%	80.3%	26.2%	23.9%	12.9%
CCOC(=O)C1=C(C)NC(N)=C(C#N)C1c1ccc(OC)cc1 (stereo not given)	89.9%	77.7%	31.3%	11.8%	14.4%
CCOC(=O)C1=C(C)NC(N)=C(C#N)C1c1ccc(C)cc1 (stereo not given)	72.3%	69.7%	42.4%	16.9%	40.8%
CCOC(=O)C1=C(C)NC(N)=C(C#N)C1c1ccccc1[N+](=O)[O-] (stereo not given)	71.11%	98.8%	1.6%	16.1%	42.6%
COCCOC(=O)C1=C(C)NC(C)=C(C(=O)OC(C)C)C1c1cccc([N+](=O)[O-])c1 (stereo not given) [NIMODIPINE]	75%	75.4%	36.03%	45.5%	35.9%
